# Measured values collected from several papers.
# Each line is one published result; the experiments were not run side by side.
Compound,system,setting,concentration
O=c1nc(N2CCN(CC3CCCCC3)CC2)sc2c([N+](=O)[O-])cc(C(F)(F)F)cc12,"CD-1 mouse, lung","intravenous, 10 mg/kg, 24 h",15 ng/mL
CC(C)Oc1cccc(-c2cnc(N3CCC(C(N)=O)CC3)s2)c1,"male Swiss mouse, plasma","oral, 30 mg/kg, 15 min, single dose",416 ng/mL
COc1cc(F)c([C@@H]2CNC(=O)[C@H]2NC(=O)Nc2ccccc2)c(F)c1,"C57BL/6 mouse, plasma","oral, 0.3 mg/kg, 2 h",3 nM
O=S(=O)(c1ccc(-c2ccc3nccc(Nc4ccncn4)c3c2)cc1)N1CCOCC1,"female BALB/c mouse, plasma","intraperitoneal, 10 mg/kg, 1 h",1290 ng/mL
CC(C)(Nc1nc(-c2ccccn2)nc2ccccc12)c1ccccn1,"female BALB/c mouse, plasma","oral, 50 mg/kg, 24 h",79 ng/mL
CC(C)CN(C[C@@H](O)[C@H](Cc1ccccc1)NC(=O)O[C@H]1CO[C@H]2OCC[C@H]21)S(=O)(=O)c1ccc(N)cc1,"BALB/c mouse, brain","intravenous, 25 mg/kg, 6 h",1.85 ng/g
O=C(O)C1CCN(c2ncc(-c3ccc4c(c3)OCCCO4)s2)CC1,"male Swiss mouse, plasma","oral, 30 mg/kg, 15 min, single dose",15000 ng/mL
c1ccc(-c2nc(N3CCC(c4ccccn4)C3)c3ccccc3n2)nc1 (centres unmarked),"female BALB/c mouse, plasma","oral, 50 mg/kg, 15 min",2130 ng/mL
